Among the data in ChEMBL document CHEMBL1147181, “Glutamine vinyl ester proteasome inhibitors selective for trypsin-like (beta2) subunit” (Eur J Med Chem, 2007) are IC50 and half-life values, retold here.

Data set [1] in a line: Inhibition of peptidylglutamyl-peptide hydrolyzing-like activity of 20S proteasome in lymphoblastoid cells after 30 mins. Type of data set: cell-based, Homo sapiens. A digest of the protocol: (§1)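 Proteasome partially purified from lymphoblastoid cell lines, then affinity-purified (anti-α-subunit mAb) and dialyzed against 25 mM Tris-HCl pH 7.5; protein by BCA. Enzyme untreated or pretreated with 0.001–10 test compound, then incubated with subsite-specific fluorogenic substrate 30 min at 37 °C in activity buffer; fluorescence ex 360/em 465 nm. IC50 from fit of percent control vs concentration, Y=100/(1+(X/IC50))^A.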

Data set [2] is described as follows: Inhibition of trypsin-like activity of 20S proteasome in lymphoblastoid cells after 30 mins. It counts as cell-based, Homo sapiens. A digest of the protocol: as §1
Data set [3] in a line: Inhibition of chymotrypsin-like activity of 20S proteasome in lymphoblastoid cells after 30 mins. It counts as cell-based, Homo sapiens. In short, it runs like this:
as §1

The species named for another data set is Homo sapiens. The data set is described as follows: Stability in human plasma after 6 hrs.

As for `CCOC(=O)/C=C/[C@H](CC(C)C)NC(=O)[C@H](CO)NC(=O)[C@@H]1Cc2ccccc2CN1C(=O)c1cccc(O)c1C`, the values for the IC50 in data set [1], in data set [2] and in data set [3] were > 10 µM, 0.098 µM and 7.36 µM, respectively. In addition, the half-life (as a rule, the time in which the quantity being followed falls by half) in the data set listed under Homo sapiens is > 6 h.
With `CCOC(=O)/C=C/[C@H](CCC(N)=O)NC(=O)[C@H](CC(C)C)NC(=O)[C@H](CC(C)C)NC(=O)c1cccc(O)c1C`, the concentration for half-maximal inhibition (IC50) (commonly the concentration needed to halve the response being measured) in data set [1] was > 10 µM; in data set [2], 0.145 µM; in data set [3] it was 8.41 µM. The half-life in the data set listed under Homo sapiens is > 6 h.
Take `CCOC(=O)/C=C/[C@H](CCC(N)=O)NC(=O)[C@H](CO)NC(=O)[C@@H]1Cc2ccccc2CN1C(=O)c1cccc(O)c1C`: the IC50 in data set [1] was > 10 µM; in data set [2], 0.349 µM; in data set [3], > 10 µM. In the data set listed under Homo sapiens, the half-life was > 6 h.
For the molecule `CCOC(=O)/C=C/[C@H](CC(C)C)NC(=O)[C@@H]1Cc2ccccc2CN1C(=O)[C@H](CC(C)C)NC(=O)c1cccc(O)c1C`, the IC50 in data set [1], in data set [2] and in data set [3] was > 10 µM throughout. For the same molecule, the half-life in the data set listed under Homo sapiens is > 6 h.
As to `CCOC(=O)/C=C/[C@H](CC(C)C)NC(=O)[C@H](CO)NC(=O)[C@@H](NC(=O)c1cccc(O)c1C)C(C)C`, the results for the IC50 in data set [1], in data set [2] and in data set [3] were > 10 µM, 0.033 µM and > 10 µM, respectively. In addition, the half-life in the data set filed under Homo sapiens is > 6 h.
For the molecule `CCOC(=O)/C=C/[C@H](CCC(N)=O)NC(=O)[C@@H]1Cc2ccccc2CN1C(=O)[C@H](CC(C)C)NC(=O)c1cccc(O)c1C`, the IC50 is > 10 µM in data set [1], 5.89 µM in data set [2] and > 10 µM in data set [3]. For the same molecule, in the data set listed under Homo sapiens, the half-life was > 6 h.
As to `CCOC(=O)/C=C/[C@H](CC(C)C)NC(=O)[C@H](CC(C)C)NC(=O)[C@@H]1Cc2ccccc2CN1C(=O)c1cccc(O)c1C`, the figures for the IC50 in data set [1], in data set [2] and in data set [3] were > 10 µM, 0.157 µM and 6.89 µM, respectively. In addition, the half-life in the data set listed under Homo sapiens is > 6 h.
Take `CCOC(=O)/C=C/[C@H](CCC(N)=O)NC(=O)[C@@H]1Cc2ccccc2CN1C(=O)[C@@H](NC(=O)c1cccc(O)c1C)C(C)C`: the IC50 was > 10 µM in data set [1], 2.34 µM in data set [2] and > 10 µM in data set [3]. The half-life in the data set listed under Homo sapiens is > 6 h.
With `CCOC(=O)/C=C/[C@H](CCC(N)=O)NC(=O)[C@H](CO)NC(=O)[C@@H](NC(=O)c1cccc(O)c1C)C(C)C`, the values for the IC50 in data set [1], in data set [2] and in data set [3] were > 10 µM, 0.056 µM and > 10 µM, respectively. Besides, in the data set listed under Homo sapiens, the half-life was > 6 h.
Turning to `CCOC(=O)/C=C/[C@H](CC(C)C)NC(=O)[C@@H]1Cc2ccccc2CN1C(=O)[C@@H](NC(=O)c1cccc(O)c1C)C(C)C`, the half-inhibitory concentration (IC50) in data set [1] is > 10 µM; in data set [2], 8.51 µM; in data set [3] it was > 10 µM. The half-life in the data set filed under Homo sapiens is > 6 h.
Take `CCOC(=O)/C=C/[C@H](CCC(N)=O)NC(=O)[C@H](CC(C)C)NC(=O)[C@@H]1Cc2ccccc2CN1C(=O)c1cccc(O)c1C`: the IC50 in data set [1] was > 10 µM; in data set [2] it was 0.435 µM; in data set [3] it was > 10 µM. Besides, the half-life in the data set listed under Homo sapiens was > 6 h.
